Among the data in ChEMBL document CHEMBL3739286, “Betulinic acid derived hydroxamates and betulin derived carbamates are interesting scaffolds for the synthesis of novel cytotoxic compounds” (Eur J Med Chem, 2015) are EC50 values, retold here.

The nature of assay [1]: Cytotoxicity against human 518A2 cells after 96 hrs by SRB assay. In kind it is functional, cell-based. In a few lines:
(§1)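 Photometric sulforhodamine B read-out of antiproliferative effect after 96 h of continuous treatment; EC₅₀ values in µM, averaged from three independent experiments each run in triplicate; the assay cut-off is EC₅₀ > 30 µM. Human tumour lines are tested alongside nonmalignant mouse NIH 3T3 fibroblasts.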
In general terms: In SRB staining, fixed cells bind dye roughly in proportion to their protein.

The subject of the next assay is A2780. The experiment in a line: Cytotoxicity against human A2780 cells after 96 hrs by SRB assay. In kind it is functional, cell-based. In a few lines: as §1
Another assay has as its system A549. Briefly: Cytotoxicity against human A549 cells after 96 hrs by SRB assay. It counts as functional, cell-based. In outline:
as §1

Another assay deals with MCF7. Briefly: Cytotoxicity against human MCF7 cells after 96 hrs by SRB assay. It counts as functional, cell-based. In a few lines: as §1
Assay [2] in a line: Cytotoxicity against mouse NIH/3T3 cells after 96 hrs by SRB assay. It counts as cell-based, NIH3T3. In outline: as §1
The subject of another assay is HeLa. The experiment in a line: Cytotoxicity against human HeLa cells after 96 hrs by SRB assay. It counts as functional, cell-based. In outline:
as §1

For another assay, the system named is HT-29. Briefly: Cytotoxicity against human HT-29 cells after 96 hrs by SRB assay. It counts as functional, cell-based. Conditions: HT-29, 96 h. In outline: as §1
[3] abbreviates: Homo sapiens, 518A2, 96 h, read-out: EC50.
Setting [4] is: Homo sapiens, A2780, 96 h, read-out: EC50.
The mark [5] stands for this setting: Homo sapiens, A549, 96 h, read-out: EC50.
[6] abbreviates: Homo sapiens, MCF7, 96 h, read-out: EC50.
Setting [7] is: Mus musculus, NIH3T3, 96 h, read-out: EC50.

As usually defined, the EC50 is the concentration at which the effect is half-maximal. As to `C=C(C)[C@@H]1CC[C@]2(CO)CC[C@]3(C)[C@H](CC[C@@H]4[C@@]5(C)CC[C@H](OC(C)=O)C(C)(C)[C@@H]5CC[C@]43C)[C@@H]12`, the EC50 in assay [1] (setting [3]) is 15.2 µM; with A2780 (setting [4]), 11 µM; in the assay with A549 (setting [5]), 14 µM; in the assay with MCF7 (setting [6]) it was 11.2 µM; in assay [2] (setting [7]), greater than 30 µM.
The matching figures for `C=C(C)[C@@H]1CC[C@]2(C(=O)O)CC[C@]3(C)[C@H](CC[C@@H]4[C@@]5(C)CC[C@H](OC(C)=O)C(C)(C)[C@@H]5CC[C@]43C)[C@@H]12`: 4.5 µM, 18.3 µM, 6.2 µM, 11 µM and greater than 30 µM.
As for `C=C(C)[C@@H]1CC[C@]2(C(=O)NCc3ccccc3)CC[C@]3(C)[C@H](CC[C@@H]4[C@@]5(C)CC[C@H](O)C(C)(C)[C@@H]5CC[C@]43C)[C@@H]12`, the EC50 is greater than 30 µM in assay [1] (setting [3]); 11.8 µM with A2780 (setting [4]); greater than 30 µM with A549 (setting [5]); 18 µM with MCF7 (setting [6]); 11.1 µM in assay [2] (setting [7]); greater than 30 µM in the assay on HeLa.
Regarding `C=C(C)[C@@H]1CC[C@]2(C(=O)NO)CC[C@]3(C)[C@H](CC[C@@H]4[C@@]5(C)CC[C@H](OC(C)=O)C(C)(C)[C@@H]5CC[C@]43C)[C@@H]12`, the half-maximal effective concentration (EC50) in assay [1] (setting [3]) was determined as 1.6 µM; in the assay on A2780 (setting [4]), 1.3 µM; in the assay with A549 (setting [5]), 1.3 µM; in the assay with MCF7 (setting [6]), 1.4 µM; in assay [2] (setting [7]) it was 1.1 µM.
As for `C=C(C)[C@@H]1CC[C@]2(COC(=O)NCCCCCC)CC[C@]3(C)[C@H](CC[C@@H]4[C@@]5(C)CC[C@H](O)C(C)(C)[C@@H]5CC[C@]43C)[C@@H]12`, the EC50 in assay [1] (setting [3]) was 5.5 µM; in the assay with A2780 (setting [4]), 7.7 µM; in the assay on A549 (setting [5]), 12.7 µM; in the assay on MCF7 (setting [6]), greater than 30 µM; in assay [2] (setting [7]), greater than 30 µM; with HT-29, greater than 30 µM. A half-maximal response in the assay on HeLa (EC50) required 7.4 µM.
With `C=C(C)[C@@H]1CC[C@]2(C(=O)NO)CC[C@]3(C)[C@H](CC[C@@H]4[C@@]5(C)CC[C@H](O)C(C)(C)[C@@H]5CC[C@]43C)[C@@H]12`, the EC50 was determined as 2.4 µM in assay [1] (setting [3]); 3.7 µM in the assay on A2780 (setting [4]); 5.3 µM in the assay with A549 (setting [5]); 3.9 µM in the assay with MCF7 (setting [6]); 2 µM in assay [2] (setting [7]).
Take `C=C(C)[C@@H]1CC[C@]2(COC(=O)NCCCC)CC[C@]3(C)[C@H](CC[C@@H]4[C@@]5(C)CC[C@H](O)C(C)(C)[C@@H]5CC[C@]43C)[C@@H]12`: the EC50 in assay [1] (setting [3]) stood at 8 µM; in the assay on A2780 (setting [4]) it was 7 µM; in the assay with A549 (setting [5]) it was 8.6 µM; in the assay with MCF7 (setting [6]), 12.5 µM; in assay [2] (setting [7]), 5.7 µM; in the assay on HT-29, 7.5 µM. In the assay on HeLa, this compound returned an EC50 of 10.1 µM.
Take `C=C(C)[C@@H]1CC[C@]2(COC(=O)Nc3ccccc3)CC[C@]3(C)[C@H](CC[C@@H]4[C@@]5(C)CC[C@H](O)C(C)(C)[C@@H]5CC[C@]43C)[C@@H]12`: the EC50 in assay [1] (setting [3]) is 23.9 µM; with A2780 (setting [4]) it was 7.2 µM; in the assay with A549 (setting [5]), greater than 30 µM; in the assay with MCF7 (setting [6]), 24.6 µM; in assay [2] (setting [7]), 14.3 µM; in the assay with HT-29, 16.3 µM. The compound further had an EC50 in the assay on HeLa of 11.5 µM.
Consider `C=C(C)[C@@H]1CC[C@]2(C(=O)N(C)OC)CC[C@]3(C)[C@H](CC[C@@H]4[C@@]5(C)CCC(=O)C(C)(C)[C@@H]5CC[C@]43C)[C@@H]12`, for which the EC50 in assay [1] (setting [3]) was greater than 30 µM; in the assay on A2780 (setting [4]), 20.7 µM; with A549 (setting [5]) it was 14.5 µM; in the assay with MCF7 (setting [6]) it was 18.7 µM; in assay [2] (setting [7]), 26.7 µM.
As for `C=C(C)[C@@H]1CC[C@]2(C(=O)N(C)OC)CC[C@]3(C)[C@H](CC[C@@H]4[C@@]5(C)CC[C@H](OC(C)=O)C(C)(C)[C@@H]5CC[C@]43C)[C@@H]12`, the EC50 amounted to 17.5 µM in assay [1] (setting [3]); 19.3 µM with A2780 (setting [4]); 20.1 µM with A549 (setting [5]); 16.4 µM with MCF7 (setting [6]); 17.4 µM in assay [2] (setting [7]).
For `C=CCONC(=O)[C@]12CC[C@@H](C(=C)C)[C@@H]1[C@H]1CC[C@@H]3[C@@]4(C)CC[C@H](O)C(C)(C)[C@@H]4CC[C@@]3(C)[C@]1(C)CC2`, the concentration for a half-maximal effect (EC50) in assay [1] (setting [3]) came out at 6.7 µM; in the assay on A2780 (setting [4]) it was 7.3 µM; in the assay with A549 (setting [5]) it was 4.1 µM; in the assay with MCF7 (setting [6]), 8.6 µM; in assay [2] (setting [7]), 6.1 µM.
The matching figures for `C=CCONC(=O)[C@]12CC[C@@H](C(=C)C)[C@@H]1[C@H]1CC[C@@H]3[C@@]4(C)CCC(=O)C(C)(C)[C@@H]4CC[C@@]3(C)[C@]1(C)CC2`: 22.4 µM, 19.7 µM, 25 µM, 18.4 µM and 19.7 µM.
As to `C=C(C)[C@@H]1CC[C@]2(C(=O)N(C)O)CC[C@]3(C)[C@H](CC[C@@H]4[C@@]5(C)CCC(=O)C(C)(C)[C@@H]5CC[C@]43C)[C@@H]12`, the EC50 in assay [1] (setting [3]) worked out at 6.3 µM; in the assay with A2780 (setting [4]), 3 µM; in the assay on A549 (setting [5]), 6 µM; with MCF7 (setting [6]), 10.2 µM; in assay [2] (setting [7]), 5 µM.
The like results for `C=C(C)[C@@H]1CC[C@]2(C(=O)N(C)OC)CC[C@]3(C)[C@H](CC[C@@H]4[C@@]5(C)CC[C@H](O)C(C)(C)[C@@H]5CC[C@]43C)[C@@H]12` were, in that order, 7.3 µM, 7.6 µM, 19 µM, 10.2 µM and 7.7 µM.
On to `C=CCONC(=O)[C@]12CC[C@@H](C(=C)C)[C@@H]1[C@H]1CC[C@@H]3[C@@]4(C)CC[C@H](OC(C)=O)C(C)(C)[C@@H]4CC[C@@]3(C)[C@]1(C)CC2`, for which the EC50 in assay [1] (setting [3]) was 7.6 µM; with A2780 (setting [4]), 5.9 µM; with A549 (setting [5]), 6.6 µM; with MCF7 (setting [6]), 12.2 µM; in assay [2] (setting [7]) it was greater than 30 µM.
On to `C=C(C)[C@@H]1CC[C@]2(C(=O)N(C)O)CC[C@]3(C)[C@H](CC[C@@H]4[C@@]5(C)CC[C@H](O)C(C)(C)[C@@H]5CC[C@]43C)[C@@H]12`, for which the EC50 result (in assay [1] (518a2); with A2780 (a2780); in the assay with A549 (a549); in the assay with MCF7 (mcf7); in assay [2] (nih3t3)) was “ND(Insoluble)” in each case.
Regarding `C=C(C)[C@@H]1CC[C@]2(C(=O)NOC)CC[C@]3(C)[C@H](CC[C@@H]4[C@@]5(C)CC[C@H](OC(C)=O)C(C)(C)[C@@H]5CC[C@]43C)[C@@H]12`, the EC50 came to 8 µM in assay [1] (setting [3]); 8.9 µM in the assay on A2780 (setting [4]); 11.7 µM with A549 (setting [5]); 13.5 µM in the assay with MCF7 (setting [6]); 9.5 µM in assay [2] (setting [7]).
Take `C=C(C)[C@@H]1CC[C@]2(C(=O)N(C)O)CC[C@]3(C)[C@H](CC[C@@H]4[C@@]5(C)CC[C@H](OC(C)=O)C(C)(C)[C@@H]5CC[C@]43C)[C@@H]12`: the EC50 in assay [1] (setting [3]) is 3.5 µM; in the assay on A2780 (setting [4]), 2 µM; in the assay on A549 (setting [5]) it was 4.3 µM; with MCF7 (setting [6]), 2.3 µM; in assay [2] (setting [7]), 2.9 µM.
As to `C=C(C)[C@@H]1CC[C@]2(C(=O)NOC)CC[C@]3(C)[C@H](CC[C@@H]4[C@@]5(C)CC[C@H](O)C(C)(C)[C@@H]5CC[C@]43C)[C@@H]12`, the EC50 in assay [1] (setting [3]) is 5.8 µM; in the assay with A2780 (setting [4]), 12.3 µM; with A549 (setting [5]), 6.9 µM; in the assay with MCF7 (setting [6]), 21.9 µM; in assay [2] (setting [7]), 15.2 µM.
`C=C(C)[C@@H]1CC[C@]2(C(=O)NOC)CC[C@]3(C)[C@H](CC[C@@H]4[C@@]5(C)CCC(=O)C(C)(C)[C@@H]5CC[C@]43C)[C@@H]12`: the EC50 in assay [1] (setting [3]) was found to be 17.2 µM; in the assay with A2780 (setting [4]), 12 µM; in the assay with A549 (setting [5]), 6.1 µM; in the assay on MCF7 (setting [6]), 13.8 µM; in assay [2] (setting [7]) it was 12.7 µM.
Consider `C=C(C)[C@@H]1CC[C@]2(COC(C)=O)CC[C@]3(C)[C@H](CC[C@@H]4[C@@]5(C)CC[C@H](OC(C)=O)C(C)(C)[C@@H]5CC[C@]43C)[C@@H]12` [BETULIN DIACETATE], for which the EC50 (in assay [1] (setting [3]); with A2780 (setting [4]); with A549 (setting [5]); in the assay with MCF7 (setting [6]); in assay [2] (setting [7])) was greater than 30 µM throughout.
Consider `C=C(C)[C@@H]1CC[C@]2(C(=O)O)CC[C@]3(C)[C@H](CC[C@@H]4[C@@]5(C)CC[C@H](O)C(C)(C)[C@@H]5CC[C@]43C)[C@@H]12` [BETULINIC ACID], for which the EC50 was 9.4 µM in assay [1] (setting [3]); 8.8 µM in the assay on A2780 (setting [4]); 17.1 µM with A549 (setting [5]); 10.2 µM in the assay with MCF7 (setting [6]); 16.1 µM in assay [2] (setting [7]).
On to `C=C(C)[C@@H]1CC[C@]2(CO)CC[C@]3(C)[C@H](CC[C@@H]4[C@@]5(C)CC[C@H](O)C(C)(C)[C@@H]5CC[C@]43C)[C@@H]12` [BETULIN], for which the EC50 (in assay [1] (setting [3]); with A2780 (setting [4]); in the assay with A549 (setting [5]); in the assay with MCF7 (setting [6]); in assay [2] (setting [7])) was greater than 30 µM in each case.
With `C=C(C)[C@@H]1CC[C@]2(C(=O)O)CC[C@]3(C)[C@H](CC[C@@H]4[C@@]5(C)CCC(=O)C(C)(C)[C@@H]5CC[C@]43C)[C@@H]12` [BETUNOLIC ACID], the EC50 in assay [1] (setting [3]) was 29 µM; with A2780 (setting [4]), 20.4 µM; in the assay with A549 (setting [5]) it was 25.9 µM; in the assay with MCF7 (setting [6]), 25.9 µM; in assay [2] (setting [7]) it was 13.1 µM.
